One data set concerns the target DENV2 NS2B-NS3pro (Dengue virus type 2, UniProt P14340). The experiment in a line: In vitro protease assay. In kind it is biochemical.
The test system of another data set is DENV2 replicon. Nature of the data set: microbe, parasite or virus in culture. In kind it is cell-based. The conditions noted are these: Dengue virus, DENV2, BHK-21, 24 h, read-out: EC50 (replicon). For orientation: A replicon is a self-replicating genome or part of one, used to study replication in cells.
Data set [1] can be described thus: Cell-based cytotoxicity assay. More on the design: species or system Baby Hamster. The conditions noted are these: hamster.
The next data set has as its system DENV2. Nature of the data set: Plaque assay of DENV2 infectivity. The class given is cell-based. The note with it: Dengue virus, DENV2, read-out: EC50 (PFU).
Data set [2] deals with oleic acid-induced LD in DENV2 infected BHK-21 cells. Nature of the data set: Oil Red O staining of lipid droplets. The note with it: 0.1 mM oleic acid-BSA, 5 μM, 24 h, absorbance at 405 nm. The class given is cell-based. Summed up: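 BHK-21 cells in MEM with 10% FBS were infected with DENV2 at MOI 1 for 1 h. They were then incubated for 24 h in MEM with 0.1 mM oleic acid-BSA plus test compound (5 μM in imaged wells), with 1% DMSO as negative control. Cells were PBS-washed, fixed in 4% paraformaldehyde for 10 min, and stained with ORO and DAPI. Dye was extracted in 100% isopropanol and read at A405. Duplicates were averaged.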

Another data set has as its system actin. The note with it: read-out: IC50 of inhibition of actin polymerization; ref Dhar et al., 2015; cited from earlier work.
A further data set deals with BHK-21 cells. The experiment in a line: Cell-based cytotoxicity assay. Set-up: species or system Baby Hamster.
[3] abbreviates: read-out: IC50 (protease activity), mean ± SD of two replicates, 25 nM DENV2 protease, 25 μM substrate Bz-Nle-Lys-Arg-Arg-AMC, 30 min, inhibitor concentrations 1.56-200 μM.

Like-named read-outs stand apart in the source and are kept apart here.

DENV2 NS2B-NS3pro, sequence (P14340 1476-1653): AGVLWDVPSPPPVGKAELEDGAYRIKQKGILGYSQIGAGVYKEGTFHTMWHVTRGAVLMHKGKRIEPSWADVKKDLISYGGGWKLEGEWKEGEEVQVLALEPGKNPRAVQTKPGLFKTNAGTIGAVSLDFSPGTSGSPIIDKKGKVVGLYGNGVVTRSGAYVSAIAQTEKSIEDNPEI
DENV2 NS2B-NS3pro, sequence (P14340 1398-1437): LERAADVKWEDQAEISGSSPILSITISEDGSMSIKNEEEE

By IC50 is commonly meant the concentration at which inhibition is half-maximal. A word on the EC50: it is the concentration needed to bring the measured effect to its halfway point. By CC50 is commonly meant the concentration giving 50% cytotoxicity. Turning to `COc1cc(C=CC(=O)CC(=O)C=Cc2ccc(O)c(OC)c2)ccc1O` [CC1, 1,7-bis(4-hydroxy-3-methoxyphenyl)-1,6-heptadiene-3,5-dione, reference compound], the values for the IC50 against DENV2 NS2B-NS3pro and in the data set with actin were 66 ± 13.1 µM and 16 µM, respectively. The concentration giving a half-maximal response (EC50) in the data set with DENV2 replicon is 13.9 ± 2.08 µM; with DENV2, 14 ± 4.62 µM. In addition, in data set [1] (BHK-21 cells), the midpoint of cytotoxicity, the CC50 at 24 h, lay at 49 ± 8.24 µM. Also, the “oleic acid-induced lipid droplets (LD), Oil Red O” value in data set [2] was “affected LD levels”.
Regarding `O=C(/C=C/c1ccc(O)cc1)CC(=O)/C=C/c1ccc(O)cc1` [CC2, Bisdemethoxycurcumin], half-maximal inhibition against DENV2 NS2B-NS3pro (IC50) was put at 36.2 ± 9.67 µM. Moreover, the EC50 in the data set on DENV2 replicon is 26.4 ± 3.67 µM; with DENV2, 6.49 ± 0.22 µM. In addition, the midpoint of cytotoxicity in data set [1], the CC50 at 24 h, lay at 43.4 ± 5.19 µM.
In the case of `COc1cc(/C=C2\CC/C(=C\c3ccc(O)c(OC)c3)C2=O)ccc1O` [CC4], at DENV2 NS2B-NS3pro (setting [3]), the IC50 came out at 43.9 ± 10.1 µM.
On to `COc1cc(C=C2CCCC(=Cc3ccc(O)c(OC)c3)C2=O)ccc1O` [CC5], for which, at DENV2 NS2B-NS3pro (setting [3]), the half-maximal inhibitory concentration (IC50) stood at 61 ± 8.7 µM. The 50% cytotoxic concentration (CC50) in the data set with BHK-21 cells stood at 25.5 ± 2.64 µM.

The values above are taken from article PMC6541004 (Antiviral research, 2018).
